Key:
Format in all cases: functional, cell-based
KLE = test: Antiproliferative activity against human KLE cells after 10 days; conditions: 240 h
Outline: (§1)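 Broad cancer cell line panel (Eurofins Oncopanel, about 240 lines; mycoplasma negative, STR verified) grown in 2D culture and exposed to compound in a 10-day proliferation assay. The top concentration was 10 μM for the SMYD2 inhibitor series and 25 μM for the SMYD3 inhibitor. The proliferative IC50 is taken from concentration-response data, each value the mean of three biological replicates.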

RL95-2 = test: Antiproliferative activity against human RL95-2 cells after 10 days; conditions: RL95-2, 240 h
BT-474 = test: Antiproliferative activity against human BT-474 cells after 10 days; conditions: BT-474, 240 h
Outline: (§2)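 Tested as part of a 240-line cancer cell panel (Eurofins Oncopanel); all lines were mycoplasma-negative and STR-verified. Cells were exposed to a compound concentration series in 2D culture for 10 days. The highest concentration was 10 μM or 25 μM, depending on the inhibitor. Antiproliferative IC50 was derived from the mean of three biological replicates.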

Y79 = test: Antiproliferative activity against human Y79 cells after 10 days; conditions: Y79, 240 h
639-V = test: Antiproliferative activity against human 639-V cells after 10 days; conditions: 240 h; outline: as §2
OE19 = test: Antiproliferative activity against human OE19 cells after 10 days; conditions: OE19, 240 h; outline: as §1
DoTc2-4510 = test: Antiproliferative activity against human DoTc2-4510 cells after 10 days; conditions: DoTc2-4510, 240 h
Outline: (§3)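 10-day 2D proliferation screen of a broad cancer cell panel (about 240 lines, Eurofins Oncopanel). All lines were mycoplasma negative and STR verified. Compounds were dosed up to a top concentration of 10 μM or 25 μM, depending on the inhibitor. Anti-proliferative IC50 values are the average of three biological replicates.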

ACHN = test: Antiproliferative activity against human ACHN cells after 10 days; conditions: 240 h; outline: as §2
Calu-1 = test: Antiproliferative activity against human Calu-1 cells after 10 days; conditions: Calu-1, 240 h; outline: as §3
BHT-101 = test: Antiproliferative activity against human BHT-101 cells after 10 days; conditions: BHT-101, 240 h; outline: as §2
NCI-H441 = test: Antiproliferative activity against human NCI-H441 cells after 10 days; conditions: NCI-H441, 240 h; outline: as §1
SK-MEL3 = test: Antiproliferative activity against human SK-MEL3 cells after 10 days; conditions: SK-MEL3, 240 h
CGTH-W-1 = test: Antiproliferative activity against human CGTH-W-1 cells after 10 days; conditions: CGTH-W-1, 240 h; outline: as §2
U-266 = test: Antiproliferative activity against human U266B1 cells after 10 days; conditions: U-266, 240 h
SW1463 = test: Antiproliferative activity against human SW1463 cells after 10 days; conditions: SW1463, 240 h
SCaBER = test: Antiproliferative activity against human SCaBER cells after 10 days; conditions: 240 h
SW1783 = test: Antiproliferative activity against human SW1783 cells after 10 days; conditions: SW1783, 240 h
COLO-320-HSR = test: Antiproliferative activity against human COLO 320HSR cells after 10 days; conditions: 240 h; outline: as §2
HOS = test: Antiproliferative activity against human HOS cells after 10 days; conditions: 240 h; outline: as §3
HPAF-II = test: Antiproliferative activity against human HPAF-II cells after 10 days; conditions: 240 h; outline: as §3
A-427 = test: Antiproliferative activity against human A-427 cells after 10 days; conditions: A-427, 240 h; outline: as §2
SJSA-1 = test: Antiproliferative activity against human SJSA-1 cells after 10 days; conditions: SJSA-1, 240 h
NCI-H508 = test: Antiproliferative activity against human NCI-H508 cells after 10 days; conditions: NCI-H508, 240 h; outline: as §1
WiDr = test: Antiproliferative activity against human WiDr cells after 10 days; conditions: 240 h
HuCCT-1 = test: Antiproliferative activity against human HuCCT-1 cells after 10 days; conditions: HuCCT-1, 240 h; outline: as §3
OE33 = test: Antiproliferative activity against human OE33 cells after 10 days; conditions: OE33, 240 h; outline: as §1
T47D = test: Antiproliferative activity against human T47D cells after 10 days; conditions: 240 h
DU-145 = test: Antiproliferative activity against human DU-145 cells after 10 days; conditions: DU-145, 240 h; outline: as §3
NCI-H292 = test: Antiproliferative activity against human NCI-H292 cells after 10 days; conditions: NCI-H292, 240 h; outline: as §1
Caov-3 cell line = test: Antiproliferative activity against human Caov-3 cells after 10 days; conditions: Caov-3, 240 h; outline: as §3
DLD-1 = test: Antiproliferative activity against human DLD-1 cells after 10 days; conditions: DLD-1, 240 h; outline: as §3
D283 Med = test: Antiproliferative activity against human D283 Med cells after 10 days; conditions: 240 h; outline: as §3
SNU-5 = test: Antiproliferative activity against human SNU-5 cells after 10 days; conditions: SNU-5, 240 h
[1] = Antiproliferative activity against human KPL-1 cells after 10 days; conditions: KPL-1, 240 h; outline: as §1
[2] = Antiproliferative activity against human TE 381.T cells after 10 days; conditions: 240 h
MOLT-16 = test: Antiproliferative activity against human MOLT-16 cells after 10 days; conditions: MOLT-16, 240 h; outline: as §1
THP-1 = test: Antiproliferative activity against human THP-1 cells after 10 days; conditions: THP-1, 240 h
SAOS-2 = test: Antiproliferative activity against human SAOS-2 cells after 10 days; conditions: SAOS-2, 240 h
SW480 = test: Antiproliferative activity against human SW480 cells after 10 days; conditions: SW480, 240 h
A549 = test: Antiproliferative activity against human A549 cells after 10 days; conditions: A549, 240 h; outline: as §2
COR-L23 = test: Antiproliferative activity against human COR-L23 cells after 10 days; conditions: COR-L23, 240 h; outline: as §3
Calu-6 = test: Antiproliferative activity against human Calu-6 cells after 10 days; conditions: Calu-6, 240 h; outline: as §3
SU.86.86 = test: Antiproliferative activity against human SU-86-86 cells after 10 days; conditions: SU.86.86, 240 h
Daudi = test: Antiproliferative activity against human Daudi cells after 10 days; conditions: 240 h; outline: as §3
DMS-273 = test: Antiproliferative activity against human DMS-273 cells after 10 days; conditions: DMS-273, 240 h; outline: as §3
SW982 = test: Antiproliferative activity against human SW982 cells after 10 days; conditions: SW982, 240 h
SW900 = test: Antiproliferative activity against human SW900 cells after 10 days; conditions: SW900, 240 h
HCT-15 = test: Antiproliferative activity against human HCT-15 cells after 10 days; conditions: HCT-15, 240 h
Outline: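 Cell lines run in the Eurofins Oncopanel broad cancer panel, all mycoplasma-negative and STR-verified. Cells were exposed to a compound concentration series in a 10-day proliferation assay, and an anti-proliferative IC50 was derived. Values are the mean of three biological replicates.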

SK-N-DZ = test: Antiproliferative activity against human SK-N-DZ cells after 10 days; conditions: 240 h

In the case of Cc1cn(CCN2CCN(c3ccccc3-c3cc(C#N)cc(C(=O)NCCCN4CCCC4)c3)CC2)c2ccccc12, the IC50 (KLE) is reported as 3.21 µM, the IC50 (RL95-2) is reported as 1290 nM and the IC50 (BT-474) is reported as 2940 nM. For the same compound, the IC50 (Y79) was 3.53 µM, the IC50 (639-V) was 1140 nM and the IC50 (OE19) was 2520 nM. It also gave an IC50 (DoTc2-4510) of 1070 nM, an IC50 (ACHN) of 3.21 µM and an IC50 (Calu-1) of 2850 nM. The IC50 (BHT-101) was 1430 nM, the IC50 (NCI-H441) was 5.63 µM and the IC50 (SK-MEL3) was 1390 nM. The IC50 (CGTH-W-1) was 2870 nM, the IC50 (U-266) was 1260 nM and the IC50 (SW1463) was 3.06 µM. For the same compound, the IC50 (SCaBER) was 1500 nM, the IC50 (SW1783) was 2960 nM and the IC50 (COLO-320-HSR) was 2740 nM. The IC50 (HOS) was 2130 nM, the IC50 (HPAF-II) was 1600 nM and the IC50 (A-427) was 1340 nM. For the same compound, the IC50 (SJSA-1) was 1470 nM, the IC50 (NCI-H508) was 3.09 µM and the IC50 (WiDr) was 838 nM. The IC50 (HuCCT-1) was 1240 nM, the IC50 (OE33) was 2000 nM and the IC50 (T47D) was 2220 nM. For the same compound, the IC50 (DU-145) was 4.13 µM, the IC50 (NCI-H292) was 2690 nM and the IC50 (Caov-3 cell line) was 2600 nM. The IC50 (DLD-1) was 3.4 µM, the IC50 (D283 Med) was 2510 nM and the IC50 (SNU-5) was 3.32 µM. It also gave an IC50 [1] of 3.43 µM, an IC50 [2] of 1990 nM and an IC50 (MOLT-16) of 1110 nM. The IC50 (THP-1) was 2860 nM, the IC50 (SAOS-2) was 3.03 µM and the IC50 (SW480) was 2150 nM. It also gave an IC50 (A549) of 3.39 µM, an IC50 (COR-L23) of 2210 nM and an IC50 (Calu-6) of 3.68 µM. The IC50 (SU.86.86) was 3.55 µM, the IC50 (Daudi) was 857 nM and the IC50 (DMS-273) was 987 nM. The IC50 (SW982) was 5.79 µM, the IC50 (SW900) was 3.22 µM and the IC50 (HCT-15) was 1700 nM. For the same compound, the IC50 (SK-N-DZ) was 3.76 µM.
In the case of O=C(NC1CN(Cc2cnn(Cc3ccccc3)c2)C1)c1cn(C2CC2)nn1, the IC50 (KLE) is reported as > 10 µM, the IC50 (RL95-2) is reported as > 10000 nM and the IC50 (BT-474) is reported as > 10000 nM. For the same compound, the IC50 (Y79) was > 10 µM, the IC50 (639-V) was > 10000 nM and the IC50 (OE19) was > 10000 nM. The IC50 (DoTc2-4510) was > 10000 nM, the IC50 (ACHN) was > 10 µM and the IC50 (Calu-1) was > 10000 nM. For the same compound, the IC50 (BHT-101) was > 10000 nM, the IC50 (NCI-H441) was > 10 µM and the IC50 (SK-MEL3) was > 10000 nM. The IC50 (CGTH-W-1) was > 10000 nM, the IC50 (U-266) was > 10000 nM and the IC50 (SW1463) was > 10 µM. The IC50 (SCaBER) was > 10000 nM, the IC50 (SW1783) was > 10000 nM and the IC50 (COLO-320-HSR) was > 10000 nM. The IC50 (HOS) was > 10000 nM, the IC50 (HPAF-II) was > 10000 nM and the IC50 (A-427) was > 10000 nM. For the same compound, the IC50 (SJSA-1) was > 10000 nM, the IC50 (NCI-H508) was > 10 µM and the IC50 (WiDr) was > 10000 nM. For the same compound, the IC50 (HuCCT-1) was > 10000 nM, the IC50 (OE33) was > 10000 nM and the IC50 (T47D) was > 10000 nM. For the same compound, the IC50 (DU-145) was > 10 µM, the IC50 (NCI-H292) was > 10000 nM and the IC50 (Caov-3 cell line) was > 10000 nM. The IC50 (DLD-1) was > 10 µM, the IC50 (D283 Med) was > 10000 nM and the IC50 (SNU-5) was > 10 µM. For the same compound, the IC50 [1] was > 10 µM, the IC50 [2] was > 10000 nM and the IC50 (MOLT-16) was > 10000 nM. For the same compound, the IC50 (THP-1) was > 10000 nM, the IC50 (SAOS-2) was > 10 µM and the IC50 (SW480) was > 10000 nM. For the same compound, the IC50 (A549) was > 10 µM, the IC50 (COR-L23) was > 10000 nM and the IC50 (Calu-6) was > 10 µM. For the same compound, the IC50 (SU.86.86) was > 10 µM, the IC50 (Daudi) was > 10000 nM and the IC50 (DMS-273) was > 10000 nM. The IC50 (SW982) was > 10 µM, the IC50 (SW900) was > 10 µM and the IC50 (HCT-15) was > 10000 nM. The IC50 (SK-N-DZ) was > 10 µM.
